Measurements reported in ChEMBL document CHEMBL1275449, “Potent in vitro antifungal activities of naturally occurring acetylenic acids” (Antimicrob Agents Chemother, 2008).
Activity calls are given as the source filed them.

Key:
Format in all cases: functional, organism-based
Cryptococcus neoformans [1] = test: Antifungal activity against Cryptococcus neoformans ATCC 90113 at 169.8 uM after 72 hrs by CLSI method
Procedure, shortened: (§1)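 SD broth replaced RPMI because growth in RPMI was poor; other CLSI conditions were kept. Inoculum was 1.5 × 10³ CFU/ml from colonies on SD agar, checked by plating. Twofold serial dilutions (11 concentrations) in 20% DMSO-saline were tested in duplicate. OD530 was read before and after incubation at 35°C for 72 h. Percent growth gave IC50; the MIC is the lowest concentration with no detectable growth.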

Candida tropicalis [2] = test: Antifungal activity against Candida tropicalis ATCC 750 at 169.8 uM after 48 hrs by CLSI method
Procedure, shortened: (§2)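 Yeast suspensions made from 3-5 colonies off 24-72 h SD agar plates in saline. They were diluted by OD630 standard curve in RPMI 1640 (0.2% dextrose, 0.03% glutamine, 0.165 M MOPS, pH 7.0) to 1.5 × 10³ CFU/ml. Twofold dilutions (11 concentrations, 20% DMSO-saline) run in duplicate. OD530 read before and after 35°C, 48 h. Line values are top test concentrations; no-growth endpoints give MIC/MFC.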

Aspergillus fumigatus [3] = test: Antifungal activity against Aspergillus fumigatus ATCC 90906 at 169.8 uM after 48 hrs by CLSI method
Aspergillus niger [4] = test: Antifungal activity against Aspergillus niger ATCC 16404 at 169.8 uM after 48 hrs by CLSI method
Candida albicans [5] = test: Antifungal activity against Fluconazole resistant Candida albicans isolate 1 at 169.8 uM after 48 hrs by CLSI method
Procedure, shortened: (§3)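 Candida in CLSI broth microdilution. Saline colony suspension set to 1.5 × 10³ CFU/ml (final) in MOPS-buffered RPMI 1640, pH 7.0. Test agent given as twofold serial dilutions in 20% DMSO-saline, duplicate wells. 35°C for 48 h. Growth read as OD530 before and after incubation. Percent inhibition scored at the highest test concentration.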

Candida albicans [6] = test: Antifungal activity against Candida albicans ATCC 32354 at 169.8 uM after 48 hrs by CLSI method
Procedure, shortened: (§4)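 Candida inocula came from 24–72-h SD agar colonies suspended in saline. They were diluted by OD630 standard curve into RPMI 1640 (0.2% dextrose, 0.03% glutamine, 0.165 M MOPS, pH 7.0) to 1.5 × 10³ CFU/ml. Compounds were run as 11 twofold dilutions in 20% DMSO-saline, in duplicate, at 35°C for 48 h, with OD530 read before and after. Percent growth at the top concentration, IC50, MIC, and MFC (SD agar plating) were derived.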

Candida albicans [7] = test: Antifungal activity against Candida albicans ATCC 32354 at 187.7 uM after 48 hrs by CLSI method; procedure, shortened: as §4
Trichophyton rubrum [8] = test: Antifungal activity against Trichophyton rubrum ATCC MYA-4438 at 187.7 uM after 5 days by CLSI method
Pichia kudriavzevii [9] = test: Antifungal activity against Candida krusei ATCC 6258 at 187.7 uM after 48 hrs by CLSI method; procedure, shortened: as §2
Cryptococcus neoformans [10] = test: Antifungal activity against Cryptococcus neoformans ATCC 66031 at 187.7 uM after 72 hrs by CLSI method; procedure, shortened: as §1
Candida albicans [11] = test: Antifungal activity against Fluconazole resistant Candida albicans isolate 17 at 187.7 uM after 48 hrs by CLSI method; procedure, shortened: as §3
Candida albicans [12] = test: Antifungal activity against Candida albicans ATCC 60193 at 187.7 uM after 48 hrs by CLSI method; procedure, shortened: as §4
Candida albicans [13] = test: Antifungal activity against Candida albicans ATCC 14053 at 187.7 uM after 48 hrs by CLSI method
Candida albicans [14] = test: Antifungal activity against Candida albicans ATCC 90028 at 187.7 uM after 48 hrs by CLSI method; procedure, shortened: as §4
Candida albicans [15] = test: Antifungal activity against Candida albicans ATCC 90028 at 198.1 uM after 48 hrs by CLSI method; procedure, shortened: as §4
Aspergillus niger [16] = test: Antifungal activity against Aspergillus niger ATCC 16404 at 198.1 uM after 48 hrs by CLSI method
Candida parapsilosis = test: Antifungal activity against Candida parapsilosis ATCC 22019 at 168.9 uM after 48 hrs by CLSI method; procedure, shortened: as §2
Pichia kudriavzevii [17] = test: Antifungal activity against Candida krusei ATCC 6258 at 168.9 uM after 48 hrs by CLSI method; procedure, shortened: as §4
Aspergillus flavus = test: Antifungal activity against Aspergillus flavus ATCC 204304 at 168.9 uM after 48 hrs by CLSI method
Cryptococcus neoformans [18] = test: Antifungal activity against Cryptococcus neoformans ATCC 66031 at 168.9 uM after 72 hrs by CLSI method; procedure, shortened: as §1
Candida albicans [19] = test: Antifungal activity against Candida albicans ATCC 14053 at 168.9 uM after 48 hrs by CLSI method
Trichophyton rubrum [20] = test: Antifungal activity against Trichophyton rubrum ATCC MYA-4438 at 168.9 uM after 5 days by CLSI method
Aspergillus niger [21] = test: Antifungal activity against Aspergillus niger ATCC 16404 at 168.9 uM after 48 hrs by CLSI method
Candida albicans [22] = test: Antifungal activity against Fluconazole resistant Candida albicans isolate 17 at 9.4 uM after 48 hrs by CLSI method; procedure, shortened: as §3
Trichophyton rubrum [23] = test: Antifungal activity against Trichophyton rubrum ATCC 10218 at 9.4 uM after 5 days by CLSI method
Procedure, shortened: (§5)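 Trichophyton growth scraped from 1–6-week potato dextrose slants and filtered through Miracloth. Inoculum 2.7 × 10⁴ CFU/ml (final) in 5% Alamar blue-RPMI 1640 buffered with MOPS, pH 7.0. Duplicate twofold dilutions from 20% DMSO-saline. Incubated 35°C for 5 days. Fluorescence read at 544 nm excitation, 590 nm emission. Inhibition assessed at the highest test concentration.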

Candida albicans [24] = test: Antifungal activity against Candida albicans ATCC 60193 at 9.4 uM after 48 hrs by CLSI method; procedure, shortened: as §3
Candida albicans [25] = test: Antifungal activity against Candida albicans ATCC 32354 at 9.4 uM after 48 hrs by CLSI method; procedure, shortened: as §3
Candida albicans [26] = test: Antifungal activity against Candida albicans ATCC 90028 at 9.4 uM after 48 hrs by CLSI method; procedure, shortened: as §3
Candida albicans [27] = test: Antifungal activity against Candida albicans ATCC 14053 at 9.4 uM after 48 hrs by CLSI method; procedure, shortened: as §3
Trichophyton rubrum [28] = test: Antifungal activity against Trichophyton rubrum ATCC MYA-4438 at 9.4 uM after 5 days by CLSI method; procedure, shortened: as §5
Candida tropicalis [29] = test: Antifungal activity against Candida tropicalis ATCC 750 at 9.4 uM after 48 hrs by CLSI method; procedure, shortened: as §3
Aspergillus fumigatus [30] = test: Antifungal activity against Aspergillus fumigatus ATCC 204305 at 9.4 uM after 48 hrs by CLSI method
Procedure, shortened: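 Aspergillus growth on 1–6-week potato dextrose slants scraped and Miracloth-filtered. Inoculum sized by OD630 curve to 2.7 × 10⁴ CFU/ml (final) in 5% Alamar blue-RPMI 1640 (MOPS, pH 7.0). Duplicate twofold dilutions from 20% DMSO-saline. 35°C for 48 h. Fluorescence 544/590 nm read before and after. Percent inhibition taken at the highest test concentration.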

Measured: Activity

CCCCCCCCCCCCC#CCCCCC(=O)O [6-NONADECYNOIC ACID]
inactive: Cryptococcus neoformans [1] | Candida tropicalis [2] | Aspergillus fumigatus [3] | Aspergillus niger [4] | Candida albicans [5] | Candida albicans [6]

CCCCCCCCCCC#CCCCCC(=O)O
inactive: Candida albicans [7] | Trichophyton rubrum [8] | Pichia kudriavzevii [9] | Cryptococcus neoformans [10] | Candida albicans [11] | Candida albicans [12] | Candida albicans [13] | Candida albicans [14]

CCCCCCCCCC#CCCCCC(=O)O
inactive: Candida albicans [15] | Aspergillus niger [16]

CCCCCC#CCC#CCC#CCC#CCCCC(=O)O
inactive: Candida parapsilosis | Pichia kudriavzevii [17] | Aspergillus flavus | Cryptococcus neoformans [18] | Candida albicans [19] | Trichophyton rubrum [20] | Aspergillus niger [21]

CC(=O)N1CCN(c2ccc(OCC3COC(Cn4ccnc4)(c4ccc(Cl)cc4Cl)O3)cc2)CC1 (configuration not stated) [KETOCONAZOLE]
inactive: Candida albicans [22] | Trichophyton rubrum [23] | Candida albicans [24] | Candida albicans [25] | Candida albicans [26] | Candida albicans [27] | Trichophyton rubrum [28] | Candida tropicalis [29] | Aspergillus fumigatus [30]
